# Test results as given in ChEMBL document CHEMBL1148719, “Fine-tuning the amphiphilicity: a crucial parameter in the design of potent alpha-phenyl-N-tert-butylnitrone analogues” (J Med Chem, 2007).
# How the values were obtained:
# Rattus norvegicus [1] = organism: Rattus norvegicus; assay: Inhibition of hydrogen peroxide-induced inactivation of mitochondrial NADH:ubiquinone oxidoreductase iron sulfur cluster N2 at 10 uM
# Summary of the method: (§1)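 Rat brain submitochondrial particles were incubated for 30 min with hydrogen peroxide, peroxynitrite or doxorubicin, with or without nitrone at 10 µM. Complex I iron sulfur cluster N2 activity was measured as ferricyanide reduction. The value is the percentage inhibition of oxidative inactivation. Data are mean ± SEM (N = 10). Controls were vehicle-treated particles exposed to oxidotoxin alone; statistics were ANOVA with Bonferroni t-test.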
# Rattus norvegicus [2] = organism: Rattus norvegicus; assay: Inhibition of peroxynitrite-induced inactivation of mitochondrial NADH:ubiquinone oxidoreductase iron sulfur cluster N2 at 10 uM; summary of the method: as §1
# Rattus norvegicus [3] = organism: Rattus norvegicus; assay: Inhibition of doxorubicin-induced inactivation of mitochondrial NADH:ubiquinone oxidoreductase iron sulfur cluster N2 at 10 uM; summary of the method: as §1
# [4] = Cytoprotection in rat mixed cortical cells cultures assessed as inhibition of hydrogen peroxide-induced cell death at 10 uM after 24 hrs; type: functional
# Summary of the method: (§2)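 Mixed cortical cultures were treated for 24 h with oxidotoxin (hydrogen peroxide, peroxynitrite or doxorubicin, 200 µM), with antioxidant added at 10 µM. The value is the percentage inhibition of Trypan blue absorbance, read as enhanced cell survival. Data are mean ± SEM (N = 10). Comparison was against vehicle control by ANOVA with Bonferroni t-test.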
# [5] = Cytoprotection in rat mixed cortical cells cultures assessed as inhibition of peroxynitrite-induced cell death at 10 uM after 24 hrs; type: functional; summary of the method: as §2
# [6] = Cytoprotection in rat mixed cortical cells cultures assessed as inhibition of doxorubicin-induced cell death at 10 uM after 24 hrs; type: functional; summary of the method: as §2
# Rotifers [7] = assay: Cytoprotection against hydrogen peroxide-induced toxicity in rotifer assessed as viability at 10 uM; type: functional, Rotifera
# Summary of the method: (§3)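 Whole rotifers were exposed for 24 h to oxidotoxin (hydrogen peroxide or doxorubicin, 200 µM), with nitrone antioxidant added at 10 µM. Read-out was the percentage of viable organisms. Data are mean ± SEM (N = 10). Comparison was against vehicle control by ANOVA followed by Bonferroni t-test.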
# Rotifers [8] = assay: Cytoprotection against doxorubicin-induced toxicity in rotifer assessed as viability at 10 uM; type: functional, Rotifera; summary of the method: as §3
# [9] = Toxicity against rat mixed cortical cells cultures at 10 uM; type: cell-based
SMILES,inhibition (Rattus norvegicus [1]) [%],inhibition (Rattus norvegicus [2]) [%],inhibition (Rattus norvegicus [3]) [%],inhibition at 10 µM [4] [%],inhibition at 10 µM [5] [%],inhibition at 10 µM [6] [%],Activity (Rotifers [7]) [%],Activity (Rotifers [8]) [%],Activity [9]
CCCCCCCC(=O)NCC(C)(C)/[N+]([O-])=C/c1ccccc1OCC,,,,,,,,,Toxic
CC(C)(C)/[N+]([O-])=C/c1ccccc1,35,27.6,44.3,25,20.6,24.2,25.6,18.7,
CCCCCCCC(=O)NCC(C)(C)/[N+]([O-])=C/c1ccc(C(=O)NCC(=O)NC(CO)(CO)CO)cc1,59.2,40.5,83.5,33.8,30.5,74.3,24.1,54.3,

# Now from value to compound, other results behind:
inhibition (Rattus norvegicus [1]) [%],inhibition (Rattus norvegicus [2]) [%],inhibition (Rattus norvegicus [3]) [%],SMILES,inhibition at 10 µM [4] [%],inhibition at 10 µM [5] [%],inhibition at 10 µM [6] [%],Activity (Rotifers [7]) [%],Activity (Rotifers [8]) [%],Activity [9]
51.9,39.3,57.3,CC(C)(CNC(=O)CCC(F)(F)C(F)(F)C(F)(F)C(F)(F)C(F)(F)C(F)(F)F)/[N+]([O-])=C/c1ccc(CNC(=O)[C@H](O)[C@H](O)[C@H](O[C@@H]2O[C@H](CO)[C@H](O)[C@H](O)[C@H]2O)[C@@H](O)CO)cc1,63.4,40.1,34.9,40.6,30.6,
25.1,17.3,13.5,CC(C)(C)/[N+]([O-])=C\c1ccc(CNC(=O)[C@@H](O)[C@H](O)[C@H](O[C@@H]2O[C@H](CO)[C@H](O)[C@H](O)[C@H]2O)C(O)CO)cc1 (stereo partly specified),18.3,17.3,18.5,18.6,18.2,
78.3,72.5,90.7,CCCCCCCC(=O)NCC(C)(C)/[N+]([O-])=C/c1ccc(CNC(=O)[C@H](O)[C@H](O)[C@H](O[C@@H]2O[C@H](CO)[C@H](O)[C@H](O)[C@H]2O)[C@@H](O)CO)cc1,81,61,82,83,85.8,
